Results: article PMC3628437 (Antiviral research, 2013)

Legend:
hepatitis B virus (HBV) = assay: Real-time immune-absorbance PCR; assay type: cell-based; details: for Fold HBV reduction / Reduction of HBV virion levels in culture medium: G2.215 cells; for Fold HBV reduction: 10 μM compound, HBV DNA in culture medium by IA-PCR; for Reduction of HBV virion levels in culture medium: 5μM
[1] = test system: HBV large surface protein (LHBs); assay: Western blot of LHBs-containing HBV particles in G2.215 culture medium; assay type: cell-based, hepatitis B virus; details: G2.215 cells, 10 or 20μM, 6 day treatment
HBV replication [2] = assay: Southern blot of cellular HBV replication intermediates in G2.215 cells; assay type: cell-based, hepatitis B virus; details: any concentration tested
Outline: (§1)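 Cytoplasmic core DNA: one 6-well-plate well lysed 10 min at 37°C in Tris-EDTA pH 8.0 with NP40/sucrose. Nuclei removed; capsids PEG8000/NaCl-precipitated 2 h at 4°C, pronase/SDS-digested 1 h at 37°C, phenol-extracted, ethanol-precipitated. Half run on 1.5% agarose, depurinated, denatured, neutralised, blotted and probed with α-32P-UTP HBV probe for RC, DSL and SS forms. HepDE19 tet-free 5 days before dosing; G2.215 kept in G418.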

equine herpesvirus-4 = details: ref Romanowski et al., 1999; Storey et al., 2002; cited from earlier work
feline herpesvirus-1 = details: ref Romanowski et al., 1999; Storey et al., 2002; cited from earlier work
HBV virions = assay type: cell-based, hepatitis B virus; details: HepDE19 cells, 5 day treatment
Outline: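 HepDE19 cells (DMEM/F12, 10% FBS, tetracycline-suppressed) were switched to tet-free medium for 5 days, then dosed for 5 days at several concentrations (0.5% DMSO final). Virions from 1ml clarified medium were precipitated with 10% PEG8000 (final), 1 h at 4°C, pelleted and dissolved in TNE pH7.4. Run on non-denaturing 1% agarose to separate virions from naked nucleocapsids, then blotted and hybridized with labeled HBV probe.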

HBV replication [3] = assay: Southern blot of cellular HBV DNA in HepDE19 cells; assay type: cell-based, hepatitis B virus; details: up to 10 μM
Outline: as §1

Varicella Zoster Virus = details: ref Mekler et al., 1969; cited from earlier work
influenza virus = details: ref Mekler et al., 1969; cited from earlier work

Q: Which “CT of medium from treated G2.215 cells” value (hepatitis B virus (HBV); 30μM, 6 days, carrier alone CT ~26 undiluted) does the source give for `Nc1ccn([C@@H]2CS[C@H](CO)O2)c(=O)n1` [lamivudine] here?
A: 30–31 CT

Q: For `C[C@@H]1C/C=C/C=C/C=C/C=C/[C@H](O[C@@H]2O[C@H](C)[C@@H](O)[C@H](N)[C@@H]2O)C[C@@H]2O[C@](O)(C[C@@H](O)C[C@H]3O[C@@H]3/C=C/C(=O)O1)C[C@H](O)[C@H]2C(=O)O` [Natamycin], which “Fold HBV reduction” value (hepatitis B virus (HBV); 6 days) is on record?
A: 4 Fold

Q: Which “Reduction of HBV virion levels in culture medium” value (hepatitis B virus (HBV)) does the source give for `CCCOc1ccc(C(=O)OCCN(CC)CC)cc1N` [Proparacaine] here?
A: ~ 3 CT

Q: What about the “Fold HBV reduction” value (hepatitis B virus (HBV); 6 days) of the same compound?
A: 6 Fold

Q: And the IC50 (hepatitis B virus (HBV); Hepatitis B virus, read-out: IC50 against HBV)?
A: 1000 nM

Q: What about the “Inhibition of secretion of HBV particles containing LHBs in culture medium” value [1] of the same compound?
A: 3- to 4 fold

Q: What about the “Level of relaxed circular HBV DNA (RC-DNA) versus untreated control” value (HBV replication [2]) of the same compound?
A: no reduction

Q: What about the Inactivation of virus (equine herpesvirus-4) of the same compound?
A: can inactivate

Q: And the Inactivation of virus (feline herpesvirus-1)?
A: can inactivate

Q: Which results are given for `C=Cc1c(C)c2cc3nc(c4c5[n-]c(cc6nc(cc1[n-]2)C(C)=C6CC)c(C)c5C(=O)[C@@H]4C(=O)OC)[C@@H](CCC(=O)O)[C@@H]3C.[Mg+2]` [Chlorophyllide]?
A: Reduction of HBV virion levels in culture medium (hepatitis B virus (HBV)): ~ 2 CT; Fold HBV reduction (hepatitis B virus (HBV); 6 days): 4 Fold; Formation and secretion of nucleocapsids (HBV virions): not affected; Viral particles in cell culture medium (HBV virions): reduces viral particles in the cell culture medium in a dose-dependent manner; RC or SS DNA levels (cellular HBV DNA) (HBV replication [3]): did not repress; Inactivation of virus (Varicella Zoster Virus): inactivate; Inactivation of virus (influenza virus): inactivate

Q: For `O=C(c1ccc(OCCN2CCCCC2)cc1)c1c(-c2ccc(O)cc2)sc2cc(O)ccc12` [Raloxifene], which “Fold HBV reduction” value (hepatitis B virus (HBV); 6 days) is on record?
A: 3.5 Fold
